In ChEMBL document CHEMBL1140161, “Structure-activity relationships in 1,4-benzodioxan-related compounds. 9. From 1,4-benzodioxane to 1,4-dioxane ring as a promising template of novel alpha1D-adrenoreceptor antagonists, 5-HT1A full agonists, and cytotoxic agents” (J Med Chem, 2008):

Experiments:
[1] = molecular target: T1, Alpha-1B adrenergic receptor (Homo sapiens, UniProt P35368); test: Displacement of [3H]prazosin from human cloned Alpha-1B adrenoceptor expressed in CHO cells; type: cell-based
T1 sequence (P35368 whole entry): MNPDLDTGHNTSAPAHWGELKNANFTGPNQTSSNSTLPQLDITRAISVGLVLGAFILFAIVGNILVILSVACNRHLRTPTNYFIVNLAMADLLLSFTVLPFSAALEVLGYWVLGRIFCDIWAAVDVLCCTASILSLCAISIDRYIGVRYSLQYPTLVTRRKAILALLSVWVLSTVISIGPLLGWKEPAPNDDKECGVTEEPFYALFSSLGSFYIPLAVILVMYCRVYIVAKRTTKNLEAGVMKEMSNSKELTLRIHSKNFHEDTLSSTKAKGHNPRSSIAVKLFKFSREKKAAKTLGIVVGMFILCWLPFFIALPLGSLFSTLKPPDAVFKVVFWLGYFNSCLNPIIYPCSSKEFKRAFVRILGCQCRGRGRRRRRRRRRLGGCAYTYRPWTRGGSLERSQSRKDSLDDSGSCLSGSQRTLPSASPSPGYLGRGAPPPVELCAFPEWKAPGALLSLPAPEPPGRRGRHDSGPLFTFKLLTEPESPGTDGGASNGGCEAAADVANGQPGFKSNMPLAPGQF
Procedure, shortened: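 [3H]prazosin binding to cloned human α1-adrenoceptor subtypes expressed in CHO cell membranes. Affinity reported as pKi for each subtype.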

[2] = molecular target: T2, Alpha-1B adrenergic receptor (Rattus norvegicus) (UniProt P15823); test: Antagonist activity at alpha1B adrenoceptor in Wistar rat spleen assessed as inhibition of (-)-phenylephrine-induced contraction after 30 mins; type: functional, tissue-based
T2 sequence (whole entry): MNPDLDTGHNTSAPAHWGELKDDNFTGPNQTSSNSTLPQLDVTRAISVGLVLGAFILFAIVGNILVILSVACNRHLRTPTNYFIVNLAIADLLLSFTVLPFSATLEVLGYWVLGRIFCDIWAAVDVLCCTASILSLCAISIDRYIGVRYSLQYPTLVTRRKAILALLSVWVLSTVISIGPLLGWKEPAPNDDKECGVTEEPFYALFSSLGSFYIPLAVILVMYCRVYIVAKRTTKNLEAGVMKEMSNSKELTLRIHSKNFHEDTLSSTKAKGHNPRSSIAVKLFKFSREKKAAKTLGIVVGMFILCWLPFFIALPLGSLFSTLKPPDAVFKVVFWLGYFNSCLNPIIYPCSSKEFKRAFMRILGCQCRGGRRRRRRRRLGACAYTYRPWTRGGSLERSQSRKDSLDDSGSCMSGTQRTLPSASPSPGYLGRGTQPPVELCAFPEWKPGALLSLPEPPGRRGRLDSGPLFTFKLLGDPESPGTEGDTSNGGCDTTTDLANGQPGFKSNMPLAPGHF

[3] = molecular target: T3, 5-hydroxytryptamine receptor 1A (Homo sapiens) (UniProt P08908); test: Agonist activity at human cloned 5HT1A receptor expressed in HeLa cell membrane assessed as stimulation of [35S]GTPgammaS binding relative to 5-hydroxytryptamine; type: functional, cell membranes
T3 sequence (whole entry): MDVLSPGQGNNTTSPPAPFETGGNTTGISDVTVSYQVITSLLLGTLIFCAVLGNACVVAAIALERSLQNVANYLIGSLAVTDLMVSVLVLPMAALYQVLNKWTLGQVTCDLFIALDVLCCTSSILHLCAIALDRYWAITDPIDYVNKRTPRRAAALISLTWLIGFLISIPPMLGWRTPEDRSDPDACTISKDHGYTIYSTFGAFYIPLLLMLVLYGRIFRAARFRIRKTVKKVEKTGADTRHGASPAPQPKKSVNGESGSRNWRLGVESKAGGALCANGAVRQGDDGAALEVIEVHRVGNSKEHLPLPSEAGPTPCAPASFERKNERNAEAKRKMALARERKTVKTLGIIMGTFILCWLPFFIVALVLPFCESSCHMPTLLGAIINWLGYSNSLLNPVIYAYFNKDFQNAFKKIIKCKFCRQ
Procedure, shortened: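 Activation measured as [35S]GTPγS binding in membranes from HeLa cells expressing cloned human 5-HT1A receptor. pD2 is the negative log of agonist concentration giving 50% of maximal stimulation, from two to three experiments agreeing within 20%. Efficacy is given relative to 5-HT.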

[4] = molecular target: T3, 5-hydroxytryptamine receptor 1A (Homo sapiens); test: Agonist activity at human cloned 5HT1A receptor expressed in human HeLa cell membrane assessed as stimulation of [35S]GTPgammaS binding; type: functional, cell membranes
Procedure, shortened: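 Membranes from HeLa cells expressing cloned human 5-HT1A receptor; agonist-stimulated [35S]GTPγS binding measured. pD2 is the negative log of the agonist concentration giving 50% of maximal [35S]GTPγS binding stimulation; values from two to three experiments.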

PC-3 = test: Induction of apoptosis in human PC3 cells assessed as translocation of phosphatidylserine at 50 uM after 48 hrs by annexin V-FITC staining and cytofluorimetric analysis; type: functional
Procedure, shortened: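 PC-3 prostate cancer cells exposed to compound for 48 h, then stained with annexin V-FITC to detect externalized phosphatidylserine. Read-out by flow cytometry as mean fluorescence intensity (MFI), against untreated and vehicle-treated cells.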

| Structure (SMILES) | Ki [1] | pKb [2] | %max [3] | pD2 [4] | Flu intensity (PC-3) |
| --- | --- | --- | --- | --- | --- |
| c1ccc(OCCNC[C@@H]2CO[C@@H](c3ccccc3)CO2)cc1 (relative stereo) | > 1000 nM | 6.97 |  |  |  |
| COc1ccccc1OCCNC[C@@H]1COC[C@H](c2ccccc2)O1 (relative stereo) | 269 nM | 7.4 | 78.1 |  |  |
| c1ccc(OCCNC[C@@H]2COC(c3ccccc3)(c3ccccc3)CO2)cc1 | 141 nM | 6.28 |  |  |  |
| COc1cccc(OC)c1OCCNC[C@@H]1COC[C@@H](c2ccccc2)O1 (relative stereo) | > 1000 nM | 5.75 |  |  |  |
| c1ccc(OCCNC[C@@H]2COCC(c3ccccc3)(c3ccccc3)O2)cc1 | 120 nM | 7.84 | 77.1 | 9.11 | 76.98 |
| COc1ccccc1OCCNC[C@@H]1CO[C@H](c2ccccc2)CO1 (relative stereo) | 263 nM | 6.89 | 85.5 | 7.88 |  |
| COc1cccc(OC)c1OCCNC[C@@H]1COCC(c2ccccc2)(c2ccccc2)O1 | 324 nM | 6.24 | 106 | 8.28 |  |
| COc1cccc(OC)c1OCCNC[C@@H]1COC[C@H](c2ccccc2)O1 (relative stereo) | > 1000 nM | 5.84 |  |  |  |
| c1ccc(OCCNC[C@@H]2COC[C@H](c3ccccc3)O2)cc1 (relative stereo) | > 1000 nM | 7.12 |  |  |  |
| COc1cccc(OC)c1OCCNC[C@@H]1COC(c2ccccc2)(c2ccccc2)CO1 | 126 nM | 5.74 |  |  |  |
| c1ccc(OCCNC[C@@H]2CO[C@H](c3ccccc3)CO2)cc1 (relative stereo) | > 1000 nM | 6.68 |  |  |  |
| COc1ccccc1OCCNC[C@@H]1CO[C@@H](c2ccccc2)CO1 (relative stereo) | 282 nM | 7.44 |  |  |  |
| COc1cccc(OC)c1OCCNC[C@@H]1CO[C@H](c2ccccc2)CO1 (relative stereo) | > 1000 nM | 6.7 |  |  |  |
| COc1cccc(OC)c1OCCNC[C@@H]1CO[C@@H](c2ccccc2)CO1 (relative stereo) | > 1000 nM | 7.02 |  |  |  |
| c1ccc(OCCNC[C@@H]2COC[C@@H](c3ccccc3)O2)cc1 (relative stereo) | > 1000 nM | 6.88 |  |  |  |
| COc1ccccc1OCCNC[C@@H]1COC(c2ccccc2)(c2ccccc2)CO1 | 74.1 nM | 6.81 |  |  |  |
| COc1ccccc1OCCNC[C@@H]1COCC(c2ccccc2)(c2ccccc2)O1 | 56.2 nM | 6.86 | 81.5 | 9.4 |  |
| COc1ccccc1OCCNC[C@@H]1COC[C@@H](c2ccccc2)O1 (relative stereo) | 302 nM | 7.96 |  |  |  |
